In ChEMBL document CHEMBL3085707, “Solution-phase microwave assisted parallel synthesis of N,N'-disubstituted thioureas derived from benzoic acid: biological evaluation and molecular docking studies” (Eur J Med Chem, 2013):
Activity calls are given as the source filed them. No cut-off for these calls is given here.

Assays:
Aspergillus niger = assay: Antifungal activity against Aspergillus niger after 24 to 48 hrs by agar well diffusion method; assay type: functional
How it was run: (§1)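 Agar well diffusion: 20 mL inoculum added to molten potato dextrose agar and pour-plated, with 6 mm wells cut by cork borer after setting. Inhibition zone measured in mm and scored from + (<1 mm) to ++++ (>6 mm). 2% DMSO in screen medium was the negative control; fluconazole and terbinafine were separate positive controls.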

Aspergillus flavus = assay: Antifungal activity against Aspergillus flavus after 24 to 48 hrs by agar well diffusion method; assay type: functional; how it was run: as §1
Candida tropicalis = assay: Antifungal activity against Candida tropicalis after 24 to 48 hrs by agar well diffusion method; assay type: functional; how it was run: as §1
Saccharomyces cerevisiae = assay: Antifungal activity against Saccharomyces cerevisiae after 24 to 48 hrs by agar well diffusion method; assay type: functional; how it was run: as §1
[1] = system: Radical scavenging activity; assay: Antioxidant activity assessed as DPPH free radical scavenging activity after 30 mins; assay type: functional
Urease = Urease (Canavalia ensiformis, UniProt P07374); assay: Inhibition of jack bean urease assessed as ammonia production after 30 mins by indophenol method
How it was run: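 Indophenol (Weatherburn) ammonia read-out. Enzyme (5 U/mL) and test compound in buffer of 100 mM urea, 1 mM EDTA, 10 mM K2HPO4 and 10 mM […] at pH 8.2, incubated 30 min at 37 °C. Phenol and alkali reagents (NaOH, 0.1% active chloride NaOCl) then added; absorbance read by microplate reader. Run in triplicate; thiourea and acetohydroxamic acid as reference inhibitors.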

[2] = system: Radical scavenging activity; assay: Antioxidant activity assessed as DPPH free radical scavenging activity at 1 mM after 30 mins; assay type: functional
[3] = molecular target: Urease (Canavalia ensiformis) (UniProt P07374); assay: Competitive inhibition of jack bean urease by Lineweaver-Burk plot analysis
How it was run: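 Urease kinetics by the Weatherburn method: buffer of 100 mM urea, 1 mM EDTA, 10 mM K2HPO4 and 10 mM […] at pH 8.2, with enzyme at 5 U/mL and inhibitor, incubated 30 min at 37 °C. Inhibitor was used at 0, 0.05 and 0.5 mM. Vmax and Km were taken from Lineweaver-Burk plots.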

Sequence of Urease (P07374 whole entry): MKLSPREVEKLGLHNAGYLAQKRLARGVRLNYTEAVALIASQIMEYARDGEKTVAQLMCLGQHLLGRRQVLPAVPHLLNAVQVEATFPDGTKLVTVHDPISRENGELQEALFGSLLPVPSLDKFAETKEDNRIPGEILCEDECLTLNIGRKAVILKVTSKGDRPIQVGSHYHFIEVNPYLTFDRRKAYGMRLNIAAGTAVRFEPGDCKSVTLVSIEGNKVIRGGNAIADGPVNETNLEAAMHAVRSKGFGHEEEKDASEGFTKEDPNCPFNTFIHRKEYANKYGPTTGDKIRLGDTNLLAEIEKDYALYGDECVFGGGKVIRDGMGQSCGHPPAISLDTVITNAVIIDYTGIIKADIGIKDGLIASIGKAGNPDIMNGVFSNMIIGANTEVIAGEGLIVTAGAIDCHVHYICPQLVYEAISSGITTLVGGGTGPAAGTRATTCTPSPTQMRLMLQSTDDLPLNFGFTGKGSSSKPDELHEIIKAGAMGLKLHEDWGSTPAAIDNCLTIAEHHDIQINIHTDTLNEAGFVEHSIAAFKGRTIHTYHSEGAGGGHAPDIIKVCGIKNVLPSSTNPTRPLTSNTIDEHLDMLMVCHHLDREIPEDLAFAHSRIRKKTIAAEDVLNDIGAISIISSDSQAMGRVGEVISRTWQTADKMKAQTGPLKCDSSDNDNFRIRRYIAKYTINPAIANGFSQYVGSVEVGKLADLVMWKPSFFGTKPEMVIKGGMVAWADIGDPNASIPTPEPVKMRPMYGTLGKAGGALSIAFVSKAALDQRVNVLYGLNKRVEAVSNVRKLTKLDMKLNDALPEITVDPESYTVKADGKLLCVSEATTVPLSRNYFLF
Sequence of Urease (Canavalia ensiformis) (P07374 whole entry, looked up): as the sequence (P07374 whole entry) above

O=C(NC(=S)Nc1cc(Cl)ccc1Cl)c1ccccc1
inhibition zone (IZ) (Aspergillus niger): <1 mm
inhibition zone (IZ) (Aspergillus flavus): <1 mm
inhibition zone (IZ) (Candida tropicalis): <1 mm
inhibition zone (IZ) (Saccharomyces cerevisiae): <1 mm
IC50 [1]: 30.7 µM
IC50 (Urease): 4.54 µM

O=C(NC(=S)Nc1c(Cl)cccc1Cl)c1ccccc1
inhibition zone (IZ) (Aspergillus niger): 1 mm
inhibition [2]: 29%
inhibition zone (IZ) (Aspergillus flavus): 1 mm
inhibition zone (IZ) (Candida tropicalis): 1 mm
inhibition zone (IZ) (Saccharomyces cerevisiae): 1 mm
IC50 (Urease): 4.27 µM

O=C(NC(=S)NC1CCCCC1)c1ccccc1
inhibition zone (IZ) (Aspergillus niger): <1 mm
inhibition [2]: 28%
inhibition zone (IZ) (Aspergillus flavus): <1 mm
inhibition zone (IZ) (Candida tropicalis): <1 mm
inhibition zone (IZ) (Saccharomyces cerevisiae): <1 mm
IC50 (Urease): 53.2 µM

O=C(NC(=S)NCc1ccccc1Cl)c1ccccc1
inhibition zone (IZ) (Aspergillus niger): <1 mm
inhibition [2]: 36%
inhibition zone (IZ) (Aspergillus flavus): <1 mm
inhibition zone (IZ) (Candida tropicalis): <1 mm
inhibition zone (IZ) (Saccharomyces cerevisiae): <1 mm
IC50 (Urease): 35.3 µM

OC(Cn1cncn1)(Cn1cncn1)c1ccc(F)cc1F [FLUCONAZOLE]
inhibition zone (IZ) (Aspergillus niger): 3 mm
inhibition zone (IZ) (Aspergillus flavus): 3 mm
inhibition zone (IZ) (Candida tropicalis): 3 mm
inhibition zone (IZ) (Saccharomyces cerevisiae): 3 mm

Cc1cccc(NC(=S)NC(=O)c2ccccc2)c1C
inhibition zone (IZ) (Aspergillus niger): <1 mm
inhibition [2]: 27%
inhibition zone (IZ) (Aspergillus flavus): <1 mm
inhibition zone (IZ) (Candida tropicalis): <1 mm
inhibition zone (IZ) (Saccharomyces cerevisiae): <1 mm
IC50 (Urease): 3.17 µM

Cc1cc(C)c(NC(=S)NC(=O)c2ccccc2)c(C)c1
inhibition zone (IZ) (Aspergillus niger): <1 mm
inhibition [2]: 24%
inhibition zone (IZ) (Aspergillus flavus): 1 mm
inhibition zone (IZ) (Candida tropicalis): 1 mm
inhibition zone (IZ) (Saccharomyces cerevisiae): <1 mm
IC50 (Urease): 8.11 µM

O=C(NC(=S)Nc1c(Cl)cc(Cl)cc1Cl)c1ccccc1
inhibition [3]: Active
inhibition zone (IZ) (Aspergillus niger): 3 mm
inhibition [2]: 19%
inhibition zone (IZ) (Aspergillus flavus): 3 mm
inhibition zone (IZ) (Candida tropicalis): 3 mm
inhibition zone (IZ) (Saccharomyces cerevisiae): 3 mm
IC50 (Urease): 1.67 µM

O=C(NC(=S)Nc1ccc(Cl)cc1Cl)c1ccccc1
inhibition zone (IZ) (Aspergillus niger): 3 mm
inhibition zone (IZ) (Aspergillus flavus): 1 mm
inhibition zone (IZ) (Candida tropicalis): 1 mm
inhibition zone (IZ) (Saccharomyces cerevisiae): 3 mm
IC50 [1]: 240 µM
IC50 (Urease): 13.2 µM

O=C(NC(=S)Nc1ccc(C(F)(F)F)cc1)c1ccccc1
inhibition zone (IZ) (Aspergillus niger): 3 mm
inhibition zone (IZ) (Aspergillus flavus): 3 mm
inhibition zone (IZ) (Candida tropicalis): 3 mm
inhibition zone (IZ) (Saccharomyces cerevisiae): 3 mm
IC50 [1]: 114 µM
IC50 (Urease): 12.2 µM

CN(C/C=C/C#CC(C)(C)C)Cc1cccc2ccccc12 [TERBINAFINE]
inhibition zone (IZ) (Aspergillus niger): 3 mm
inhibition zone (IZ) (Aspergillus flavus): 3 mm
inhibition zone (IZ) (Candida tropicalis): 3 mm
inhibition zone (IZ) (Saccharomyces cerevisiae): 3 mm

COc1ccc(O)c(C(C)(C)C)c1.COc1ccc(O)cc1C(C)(C)C [BUTYLATED HYDROXYANISOLE]
IC50 [1]: 28.2 µM

CCCOC(=O)c1cc(O)c(O)c(O)c1 [PROPYL GALLATE]
IC50 [1]: 40.8 µM

O=C(NC(=S)Nc1ccc(Cl)cc1)c1ccccc1
inhibition zone (IZ) (Aspergillus niger): 1 mm
inhibition zone (IZ) (Aspergillus flavus): 1 mm
inhibition zone (IZ) (Candida tropicalis): 1 mm
inhibition zone (IZ) (Saccharomyces cerevisiae): 1 mm
IC50 [1]: 265 µM
IC50 (Urease): 35.3 µM

Cc1ccc(NC(=S)NC(=O)c2ccccc2)cc1
inhibition zone (IZ) (Aspergillus niger): 1 mm
inhibition zone (IZ) (Aspergillus flavus): 1 mm
inhibition zone (IZ) (Candida tropicalis): 1 mm
inhibition zone (IZ) (Saccharomyces cerevisiae): 1 mm
IC50 [1]: 23.3 µM
IC50 (Urease): 6.23 µM

O=C(NC(=S)Nc1ccccc1)c1ccccc1 [N-(PHENYLCARBAMOTHIOYL)BENZAMIDE]
inhibition zone (IZ) (Aspergillus niger): inactive
inhibition zone (IZ) (Aspergillus flavus): inactive
inhibition zone (IZ) (Candida tropicalis): inactive
inhibition zone (IZ) (Saccharomyces cerevisiae): inactive
IC50 [1]: 769 µM
IC50 (Urease): 14.1 µM

CCCCc1ccc(NC(=S)NC(=O)c2ccccc2)cc1
inhibition zone (IZ) (Aspergillus niger): <1 mm
inhibition zone (IZ) (Aspergillus flavus): <1 mm
inhibition zone (IZ) (Candida tropicalis): <1 mm
inhibition zone (IZ) (Saccharomyces cerevisiae): <1 mm
IC50 [1]: 676 µM
IC50 (Urease): 47.2 µM

O=C(NC(=S)Nc1ncccn1)c1ccccc1
inhibition zone (IZ) (Aspergillus niger): <1 mm
inhibition zone (IZ) (Aspergillus flavus): inactive
inhibition zone (IZ) (Candida tropicalis): inactive
inhibition zone (IZ) (Saccharomyces cerevisiae): <1 mm
IC50 [1]: 276 µM
IC50 (Urease): 8.21 µM

O=C(NC(=S)Nc1cccc(C(F)(F)F)c1)c1ccccc1
inhibition zone (IZ) (Aspergillus niger): 3 mm
inhibition [2]: 34%
inhibition zone (IZ) (Aspergillus flavus): 1 mm
inhibition zone (IZ) (Candida tropicalis): 1 mm
inhibition zone (IZ) (Saccharomyces cerevisiae): 3 mm
IC50 (Urease): 39.6 µM

O=C(NC(=S)Nc1ccccc1C(F)(F)F)c1ccccc1
inhibition zone (IZ) (Aspergillus niger): 1 mm
inhibition [2]: 38%
inhibition zone (IZ) (Aspergillus flavus): 3 mm
inhibition zone (IZ) (Candida tropicalis): 3 mm
inhibition zone (IZ) (Saccharomyces cerevisiae): 1 mm
IC50 (Urease): 38.2 µM

NC(N)=S [THIOUREA]
IC50 (Urease): 22.3 µM

O=C(NC(=S)Nc1ccc(F)cc1)c1ccccc1
inhibition zone (IZ) (Aspergillus niger): 3 mm
inhibition [2]: 31%
inhibition zone (IZ) (Aspergillus flavus): 3 mm
inhibition zone (IZ) (Candida tropicalis): 3 mm
inhibition zone (IZ) (Saccharomyces cerevisiae): 3 mm
IC50 (Urease): 41.2 µM

O=C(NC(=S)Nc1cccc(Cl)c1)c1ccccc1
inhibition zone (IZ) (Aspergillus niger): <1 mm
inhibition [2]: 21%
inhibition zone (IZ) (Aspergillus flavus): <1 mm
inhibition zone (IZ) (Candida tropicalis): <1 mm
inhibition zone (IZ) (Saccharomyces cerevisiae): <1 mm
IC50 (Urease): 27.3 µM

O=C(NC(=S)Nc1cc(Cl)cc(Cl)c1)c1ccccc1
inhibition zone (IZ) (Aspergillus niger): <1 mm
inhibition zone (IZ) (Aspergillus flavus): <1 mm
inhibition zone (IZ) (Candida tropicalis): <1 mm
inhibition zone (IZ) (Saccharomyces cerevisiae): <1 mm
IC50 [1]: 27 µM
IC50 (Urease): 18.4 µM

O=C(NC(=S)Nc1cccc(F)c1)c1ccccc1
inhibition zone (IZ) (Aspergillus niger): 1 mm
inhibition [2]: 38%
inhibition zone (IZ) (Aspergillus flavus): <1 mm
inhibition zone (IZ) (Candida tropicalis): <1 mm
inhibition zone (IZ) (Saccharomyces cerevisiae): 1 mm
IC50 (Urease): 3.52 µM

O=C(NC(=S)Nc1c(Cl)c(Cl)cc(Cl)c1Cl)c1ccccc1
inhibition zone (IZ) (Aspergillus niger): 3 mm
inhibition [2]: 31%
inhibition zone (IZ) (Aspergillus flavus): 3 mm
inhibition zone (IZ) (Candida tropicalis): 3 mm
inhibition zone (IZ) (Saccharomyces cerevisiae): 3 mm
IC50 (Urease): 74.9 µM

O=C(NC(=S)Nc1cccc(Cl)c1Cl)c1ccccc1
inhibition zone (IZ) (Aspergillus niger): <1 mm
inhibition zone (IZ) (Aspergillus flavus): <1 mm
inhibition zone (IZ) (Candida tropicalis): <1 mm
inhibition zone (IZ) (Saccharomyces cerevisiae): <1 mm
IC50 [1]: 29.5 µM
IC50 (Urease): 32.2 µM

COc1cccc(NC(=S)NC(=O)c2ccccc2)c1
inhibition zone (IZ) (Aspergillus niger): 3 mm
inhibition zone (IZ) (Aspergillus flavus): 3 mm
inhibition zone (IZ) (Candida tropicalis): 3 mm
inhibition zone (IZ) (Saccharomyces cerevisiae): 3 mm
IC50 [1]: 805 µM
IC50 (Urease): 12.8 µM

O=C(NC(=S)Nc1ccc(Cl)c(Cl)c1)c1ccccc1
inhibition zone (IZ) (Aspergillus niger): <1 mm
inhibition zone (IZ) (Aspergillus flavus): <1 mm
inhibition zone (IZ) (Candida tropicalis): <1 mm
inhibition zone (IZ) (Saccharomyces cerevisiae): <1 mm
IC50 [1]: 70 µM
IC50 (Urease): 5.51 µM

O=C(NC(=S)Nc1ccccc1Cl)c1ccccc1
inhibition zone (IZ) (Aspergillus niger): <1 mm
inhibition [2]: 26%
inhibition zone (IZ) (Aspergillus flavus): <1 mm
inhibition zone (IZ) (Candida tropicalis): <1 mm
inhibition zone (IZ) (Saccharomyces cerevisiae): <1 mm
IC50 (Urease): 41.2 µM

O=C(NC(=S)NCc1ccccc1)c1ccccc1
inhibition zone (IZ) (Aspergillus niger): inactive
inhibition [2]: 22%
inhibition zone (IZ) (Aspergillus flavus): inactive
inhibition zone (IZ) (Candida tropicalis): inactive
inhibition zone (IZ) (Saccharomyces cerevisiae): inactive
IC50 (Urease): 27.4 µM
